# Test results reported in ChEMBL document CHEMBL1155468, “Syntheses and evaluation of anticonvulsant profile and teratogenicity of novel amide derivatives of branched aliphatic carboxylic acids with 4-aminobenzensulfonamide” (J Med Chem, 2010).
# Active and inactive are the calls of the source. The rule behind the calls is not given here.
# Legend:
# [1] = tested on: Mus musculus; assay: Anticonvulsant activity in CF1 albino mouse assessed as inhibition of subcutaneous pentylenetetrazole-induced seizures at 100 mg/kg, ip after 4 hrs; assay type: functional, organism-based; parameters: dose 100 mg/kg
# Procedure, shortened: (§1)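 Adult male CF no. 1 albino mice (18-25 g) dosed ip with compound suspended in 0.5% methylcellulose (0.01 mL/g). Convulsant: pentylenetetrazol dissolved in 0.9% saline as a 0.85% solution for mice, given subcutaneously.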
# [2] = tested on: Mus musculus; assay: Anticonvulsant activity in CF1 albino mouse assessed as inhibition of maximal electroshock-induced seizures at 300 mg/kg, ip after 4 hrs; assay type: functional, organism-based; parameters: dose 300 mg/kg
# Procedure, shortened: (§2)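 Test compounds suspended in 0.5% methylcellulose and given ip to adult male CF no. 1 albino mice (18-25 g) at 0.01 mL/g body weight before maximal electroshock challenge.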
# [3] = tested on: Mus musculus; assay: Teratogenic effect in SWV mouse assessed as fetuses with neural tube deffects at 340 mg/kg, ip administered on morning of day 8 of gestation; assay type: toxicity, organism-based; parameters: dose 340 mg/kg, route intraperitoneal; settings: in vivo
# Procedure, shortened: (§3)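 Two-month-old nulligravid SWV females were mated overnight and checked for vaginal plugs the next morning; gestation onset was set at 10 p.m. the previous night. On gestation day 8.5, each dam received a single ip injection (0.55-2.7 mmol/kg range) or vehicle (25% aqueous Cremophor EL) at 10 μL/g body weight. Litters were scored for implants, resorptions, live and dead fetuses, and fetuses with neural tube defects.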
# [4] = tested on: Mus musculus; assay: Neurotoxicity in CF1 albino mouse assessed as motor impairment at 300 mg/kg, ip after 0.5 hrs; assay type: toxicity, organism-based; parameters: dose 300 mg/kg, route intraperitoneal; settings: in vivo
# [5] = tested on: Mus musculus; assay: Teratogenic effect in SWV mouse assessed as live fetuses at 172 mg/kg, ip administered on morning of day 8 of gestation; assay type: toxicity, organism-based; parameters: dose 172 mg/kg, route intraperitoneal; settings: in vivo; procedure, shortened: as §3
# [6] = tested on: Mus musculus; assay: Neurotoxicity in CF1 albino mouse assessed as motor impairment at 30 mg/kg, ip after 0.5 hrs; assay type: toxicity, organism-based; parameters: dose 30 mg/kg, route intraperitoneal; settings: in vivo
# [7] = tested on: Mus musculus; assay: Anticonvulsant activity in CF1 albino mouse assessed as inhibition of subcutaneous pentylenetetrazole-induced seizures at 300 mg/kg, ip after 0.5 hrs; assay type: functional, organism-based; parameters: dose 300 mg/kg; procedure, shortened: as §1
# [8] = organism: Rattus norvegicus; assay: Protective index, ratio of TD50 for rat to ED50 for maximal electroshock-induced rat seizure model
# [9] = tested on: Mus musculus; assay: Neurotoxicity in CF1 albino mouse assessed as motor impairment at 300 mg/kg, ip after 4 hrs; assay type: toxicity, organism-based; parameters: dose 300 mg/kg, route intraperitoneal; settings: in vivo
# [10] = tested on: Mus musculus; assay: Anticonvulsant activity in CF1 albino mouse assessed as inhibition of subcutaneous pentylenetetrazole-induced seizures at 100 mg/kg, ip after 0.5 hrs; assay type: functional, organism-based; parameters: dose 100 mg/kg; procedure, shortened: as §1
# [11] = tested on: Rattus norvegicus; assay: Anticonvulsant activity in Sprague-Dawley rat assessed as inhibition of maximal electroshock-induced seizures at 30 mg/kg, po after 15 mins
# [12] = tested on: Mus musculus; assay: Teratogenic effect in SWV mouse assessed as resorptions at 172 mg/kg, ip administered on morning of day 8 of gestation; assay type: toxicity, organism-based; parameters: dose 172 mg/kg, route intraperitoneal; settings: in vivo
# Procedure, shortened: (§4)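 SWV inbred mice: two-month-old nulligravid females mated overnight with males and checked for vaginal plugs next morning; gestation onset taken as 10 p.m. the previous night. On gestation day 8.5 each dam got one ip injection, 0.55–2.7 mmol/kg, in 25% aqueous Cremophor EL (vehicle controls dosed alike), 10 μL/g body weight. Litters and implants tallied; resorptions and live fetuses reported as counts with percentages.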
# [13] = tested on: Mus musculus; assay: Anticonvulsant activity in CF1 albino mouse assessed as inhibition of subcutaneous pentylenetetrazole-induced seizures at 300 mg/kg, ip after 4 hrs; assay type: functional, organism-based; parameters: dose 300 mg/kg; procedure, shortened: as §1
# [14] = tested on: Mus musculus; assay: Anticonvulsant activity in CF1 albino mouse assessed as inhibition of maximal electroshock-induced seizures at 30 mg/kg, ip after 0.5 hrs; assay type: functional, organism-based; parameters: dose 30 mg/kg; procedure, shortened: as §2
# [15] = tested on: Mus musculus; assay: Neurotoxicity in CF1 albino mouse assessed as motor impairment at 30 mg/kg, ip after 4 hrs; assay type: toxicity, organism-based; parameters: dose 30 mg/kg, route intraperitoneal; settings: in vivo
# [16] = tested on: Mus musculus; assay: Neurotoxicity in CF1 albino mouse assessed as motor impairment at 100 mg/kg, ip after 0.5 hrs; assay type: toxicity, organism-based; parameters: dose 100 mg/kg, route intraperitoneal; settings: in vivo
# [17] = tested on: Mus musculus; assay: Teratogenic effect in SWV mouse assessed as resorptions at 340 mg/kg, ip administered on morning of day 8 of gestation; assay type: toxicity, organism-based; parameters: dose 340 mg/kg, route intraperitoneal; settings: in vivo; procedure, shortened: as §4
# [18] = tested on: Mus musculus; assay: Teratogenic effect in SWV mouse assessed as fetuses with neural tube deffects at 562 mg/kg, ip administered on morning of day 8 of gestation; assay type: toxicity, organism-based; parameters: dose 562 mg/kg, route intraperitoneal; settings: in vivo; procedure, shortened: as §3
# [19] = tested on: Mus musculus; assay: Teratogenic effect in SWV mouse assessed as live fetuses at 562 mg/kg, ip administered on morning of day 8 of gestation; assay type: toxicity, organism-based; parameters: dose 562 mg/kg, route intraperitoneal; settings: in vivo; procedure, shortened: as §4
# [20] = tested on: Rattus norvegicus; assay: Neurotoxicity in Sprague-Dawley rat assessed as motor impairment at 30 mg/kg, po after 0.25 to 4 hrs; settings: in vivo
# [21] = tested on: Mus musculus; assay: Neurotoxicity in CF1 albino mouse assessed as motor impairment at 100 mg/kg, ip after 4 hrs; assay type: toxicity, organism-based; parameters: dose 100 mg/kg, route intraperitoneal; settings: in vivo
# [22] = tested on: Mus musculus; assay: Anticonvulsant activity in CF1 albino mouse assessed as inhibition of subcutaneous pentylenetetrazole-induced seizures at 30 mg/kg, ip after 0.5 hrs; assay type: functional, organism-based; parameters: dose 30 mg/kg; procedure, shortened: as §1
# [23] = tested on: Mus musculus; assay: Anticonvulsant activity in CF1 albino mouse assessed as inhibition of maximal electroshock-induced seizures at 300 mg/kg, ip after 0.5 hrs; assay type: functional, organism-based; parameters: dose 300 mg/kg; procedure, shortened: as §2
# [24] = tested on: Rattus norvegicus; assay: Anticonvulsant activity in po dosed rat assessed as inhibition of maximal electroshock-induced seizures
# [25] = tested on: Mus musculus; assay: Teratogenic effect in SWV mouse assessed as resorptions at 562 mg/kg, ip administered on morning of day 8 of gestation; assay type: toxicity, organism-based; parameters: dose 562 mg/kg, route intraperitoneal; settings: in vivo; procedure, shortened: as §4
# [26] = tested on: Mus musculus; assay: Anticonvulsant activity in CF1 albino mouse assessed as inhibition of maximal electroshock-induced seizures at 30 mg/kg, ip after 4 hrs; assay type: functional, organism-based; parameters: dose 30 mg/kg; procedure, shortened: as §2
# [27] = tested on: Mus musculus; assay: Teratogenic effect in SWV mouse assessed as live fetuses at 340 mg/kg, ip administered on morning of day 8 of gestation; assay type: toxicity, organism-based; parameters: dose 340 mg/kg, route intraperitoneal; settings: in vivo; procedure, shortened: as §4
# [28] = tested on: Mus musculus; assay: Anticonvulsant activity in CF1 albino mouse assessed as inhibition of subcutaneous pentylenetetrazole-induced seizures at 30 mg/kg, ip after 4 hrs; assay type: functional, organism-based; parameters: dose 30 mg/kg; procedure, shortened: as §1
# [29] = tested on: Mus musculus; assay: Teratogenic effect in SWV mouse assessed as fetuses with neural tube deffects at 172 mg/kg, ip administered on morning of day 8 of gestation; assay type: toxicity, organism-based; parameters: dose 172 mg/kg, route intraperitoneal; settings: in vivo; procedure, shortened: as §3
# [30] = tested on: Mus musculus; assay: Teratogenic effect in SWV mouse assessed as fetuses with neural tube deffects at 310 mg/kg, ip administered on morning of day 8 of gestation; assay type: toxicity, organism-based; parameters: dose 310 mg/kg, route intraperitoneal; settings: in vivo; procedure, shortened: as §3
# [31] = tested on: Mus musculus; assay: Teratogenic effect in SWV mouse assessed as resorptions at 310 mg/kg, ip administered on morning of day 8 of gestation; assay type: toxicity, organism-based; parameters: dose 310 mg/kg, route intraperitoneal; settings: in vivo; procedure, shortened: as §4
# [32] = tested on: Mus musculus; assay: Teratogenic effect in SWV mouse assessed as live fetuses at 156 mg/kg, ip administered on morning of day 8 of gestation; assay type: toxicity, organism-based; parameters: dose 156 mg/kg, route intraperitoneal; settings: in vivo; procedure, shortened: as §3
# [33] = tested on: Rattus norvegicus; assay: Anticonvulsant activity in Sprague-Dawley rat assessed as inhibition of maximal electroshock-induced seizures at 30 mg/kg, po after 2 hrs
# [34] = tested on: Mus musculus; assay: Teratogenic effect in SWV mouse assessed as resorptions at 156 mg/kg, ip administered on morning of day 8 of gestation; assay type: toxicity, organism-based; parameters: dose 156 mg/kg, route intraperitoneal; settings: in vivo; procedure, shortened: as §4
# [35] = tested on: Mus musculus; assay: Teratogenic effect in SWV mouse assessed as live fetuses at 310 mg/kg, ip administered on morning of day 8 of gestation; assay type: toxicity, organism-based; parameters: dose 310 mg/kg, route intraperitoneal; settings: in vivo; procedure, shortened: as §3
# [36] = tested on: Rattus norvegicus; assay: Anticonvulsant activity in Sprague-Dawley rat assessed as inhibition of maximal electroshock-induced seizures at 30 mg/kg, po after 4 hrs
# [37] = tested on: Mus musculus; assay: Teratogenic effect in SWV mouse assessed as live fetuses at 511 mg/kg, ip administered on morning of day 8 of gestation; assay type: toxicity, organism-based; parameters: dose 511 mg/kg, route intraperitoneal; settings: in vivo; procedure, shortened: as §4
# [38] = tested on: Mus musculus; assay: Teratogenic effect in SWV mouse assessed as resorptions at 511 mg/kg, ip administered on morning of day 8 of gestation; assay type: toxicity, organism-based; parameters: dose 511 mg/kg, route intraperitoneal; settings: in vivo; procedure, shortened: as §4
# [39] = tested on: Mus musculus; assay: Anticonvulsant activity in CF1 albino mouse assessed as inhibition of maximal electroshock-induced seizures at 100 mg/kg, ip after 0.5 hrs; assay type: functional, organism-based; parameters: dose 100 mg/kg; procedure, shortened: as §2
# [40] = tested on: Mus musculus; assay: Teratogenic effect in SWV mouse assessed as fetuses with neural tube deffects at 511 mg/kg, ip administered on morning of day 8 of gestation; assay type: toxicity, organism-based; parameters: dose 511 mg/kg, route intraperitoneal; settings: in vivo; procedure, shortened: as §3
Structure (SMILES),Activity [1],Activity [2],Activity [4],Activity [6],Activity [7],Ratio TD50/ED50 [8],Activity [9],Activity [10],Activity [13],Activity [14],Activity [15],Activity [16],Activity [20],Activity [21],Activity [22],Activity [23],ED50 [24],Activity [26],Activity [28],other results
CCCC(C(=O)Nc1ccc(S(N)(=O)=O)cc1)C(C)CC (centres undefined),inactive,Active,Non-toxic,Non-toxic,inactive,>13.9,Non-toxic,inactive,inactive,inactive,Non-toxic,Non-toxic,Non-toxic,Non-toxic,inactive,Active,35.8 mg/kg,inactive,inactive,Activity [3]: 5%; Activity [5]: 88%; Activity [11]: inactive; Activity [12]: 12%; Activity [17]: 33.3%; Activity [18]: 7.1%; Activity [19]: 50%; Activity [25]: 50%; Activity [27]: 66.7%; Activity [29]: 7.8%
CCC(CC)C(=O)NCc1ccc(S(N)(=O)=O)cc1,inactive,Active,Non-toxic,Non-toxic,inactive,>20.2,Non-toxic,inactive,inactive,inactive,Non-toxic,Non-toxic,Non-toxic,Non-toxic,inactive,Active,24.7 mg/kg,inactive,inactive,Activity [30]: 3.4%; Activity [31]: 6.5%; Activity [32]: 94.4%; Activity [33]: inactive; Activity [34]: 5.6%; Activity [35]: 93.5%; Activity [36]: inactive; Activity [37]: 93.6%; Activity [38]: 6.4%; Activity [39]: Active; Activity [40]: 3.1%
